An excerpt weighted towards active compounds, which were near 4.6% of everything screened.
GPR7 antagonist = human neuropeptides B/W receptor 1 antagonism | inhibition, % at 4.4 µM | GPR7-expressing cells, fluorescence antagonist assay | 1.1% of 290,000 active | AID 1861 | P48145; in the data active = inhibition above about 16%, passing the limit was not always enough;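 also: cells stimulated with the agonist NPW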
TAAR1 antagonist = human TAAR1 antagonism; CHO RD-HGA16 TAAR1, Fluo-8 calcium fluorescence, antagonist; inhibition, % at 3 µM; 1.5% of 360,000 active;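 active = inhibition above a per-plate cutoff, the mean inhibition of test compounds on that plate plus 3 SD, cut at about 49% in these data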
Target sequence (Q96RJ0 whole entry, looked up): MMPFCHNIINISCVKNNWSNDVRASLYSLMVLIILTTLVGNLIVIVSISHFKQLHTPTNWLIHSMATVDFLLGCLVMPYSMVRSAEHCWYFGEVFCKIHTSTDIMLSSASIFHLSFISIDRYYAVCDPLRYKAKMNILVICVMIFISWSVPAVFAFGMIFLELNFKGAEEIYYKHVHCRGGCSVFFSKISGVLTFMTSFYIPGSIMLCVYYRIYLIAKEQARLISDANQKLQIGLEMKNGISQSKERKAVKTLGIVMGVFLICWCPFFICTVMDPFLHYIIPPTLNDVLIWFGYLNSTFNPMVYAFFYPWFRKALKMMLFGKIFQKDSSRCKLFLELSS
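test system = CHO RD-HGA16 cells bearing hTAAR1 | replication = singlicate | controls = DMSO-only wells and EC80 β-PEA-stimulated wells | reagent = EC80 β-phenethylamine stimulus | read-out basis = percent inhibition of PEA-evoked calcium signal, max/basal emission ratio | schedule = seeding 17-24 h prior, 75-min 37 °C, 30-min RT dye loading | signal = kinetic Fluo-8 calcium fluorescence measurement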
OX1R antag-1 = antagonists of human orexin 1 receptor. inhibition, % at 5 µM. O43613. 0.43% of 330,000 active. CHO/OX1R cells, Fluo-8 calcium fluorescence, orexin A;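 active = inhibition above its plate's threshold, mean inhibition of all tested compounds on the plate plus 3 SD, cut at about 37% in these data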
TAAR1 ag = human TAAR1 agonism. 0.99% of 360,000 active. activation, % at 3 µM. AID 624467. CHO RD-HGA16 TAAR1, Fluo-8 calcium fluorescence; vehicle wells 0%, saturating PEA agonist 100%;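 active = activation above the mean activation of all test compounds in the run plus 3 SD, cut at about 38% in these data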
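Test system: RD-HGA16 (CHO) cells co-expressing Gα16 and hTAAR1; dosing: one-point dosing at 3 µM (nominal); timing: 17-24 h seeding, 75 min 37 °C dye, 30 min RT; signal: kinetic Fluo-8 calcium fluorescence; read-out basis: % activation relative to PEA EC100 response; controls: DMSO and PEA EC100; replicates: n 1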
CHO parental Ca = signal in parental CHO cells, OX1R antagonist counter-screen; parental CHO-K1, ATP-induced calcium, Fluo-8 fluorescence; inhibition, % at 5.6 µM; 0.63% of 330,000 active; AID 463079;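 active = inhibition above that plate's mean sample inhibition plus 3 SD, cut at about 26% in these data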
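Material: Parental CHO cells | Reagent: ATP | Compound dosing: Single nominal dose of 5.6 µM per compound | Detection: Intracellular calcium via Fluo-8 no-wash fluorescent dye | Read-out: % inhibition of ATP-induced calcium mobilization | Benchmarks: Low control ATP plus DMSO, high control DMSO only | Replicates: Singlicate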
OX1R antag-2 = blocks the human orexin 1 receptor. 1.8% of 330,000 active. OX1R-expressing cells, FRET antagonist read-out. O43613. inhibition, % at 6.6 µM. AID 485270; in the data active = inhibition mostly above about 38%, no sharp cut-off; inactive = mostly below about 40%
GPR7 antag cf = human GPR7 antagonism, confirmation assay | AID 1952 | 52% of 2,400 active | GPR7-expressing cells, calcium fluorescence antagonist mode | inhibition, % at 4.4 µM | shares compounds with GPR7 antagonist; in the data active = inhibition above about 24%;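 also: stimulated with the GPR7 agonist NPW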
MCHR1 antag = antagonizes human MCHR1, a GPR7 antagonist counter-screen; 62% of 2,400 active; AID 2148; MCHR1-expressing cells, fluorescence antagonist assay; shares compounds with GPR7 antagonist; inhibition, % at 4.4 µM; in the data active = inhibition above about 22%
Numbers stand for hits; – = inactive; · = no result given.

SMILES	GPR7 antagonist	TAAR1 antagonist	OX1R antag-1	TAAR1 ag	CHO parental Ca	OX1R antag-2	GPR7 antag cf	MCHR1 antag
N#Cc1ccc(CSc2nnc(Cc3cccs3)n2Cc2ccco2)cc1	24.6	·	–	·	–	–	27.8	–
CCOc1cc(/C=C2/COc3ccccc3C2=O)ccc1OCC(=O)N(C)C	23.6	–	·	–	·	·	–	21.4
CCC(Oc1cccc(Cl)c1)C(=O)N1CCCN(C)CC1 (configuration not stated)	–	–	–	–	–	–	·	·
CCN(Cc1ccccc1)S(=O)(=O)c1cc(C(=O)OC)n(C)c1	–	–	–	–	–	–	·	·
O=C(COC(=O)[C@H](Cc1ccccc1)NC(=O)c1cccs1)Nc1ccccc1C(F)(F)F	22.9	–	–	–	–	–	39.0	32.2
Cc1cc(NC(=O)c2ccc(Br)c([N+](=O)[O-])c2)no1	21.8	–	–	–	–	–	–	–
CC(Sc1ccc(Cl)cc1)C(=O)NCc1ccc2c(c1)OCO2 (configuration not stated)	–	–	–	–	–	–	·	·
COc1ccc(CC(=O)N2CCN=C2SCc2cccc([N+](=O)[O-])c2)cc1	21	–	–	–	–	–	41	58
N#CC(CC(=O)c1ccc(Cl)cc1)c1ccccc1 (configuration not stated)	·	–	·	–	·	·	·	·
CN(CCOc1ccc(-c2ccn(S(=O)(=O)c3c(Cl)cccc3Cl)n2)cc1)c1ccccn1	–	–	–	–	–	–	·	·
COc1ccc(Cl)cc1C(=O)NNC(=S)NC(=O)c1ccc(F)c(F)c1	–	·	–	·	–	–	·	·
O=C(/C=C/Nc1ccccc1Br)c1ccccn1	30.0	–	–	–	–	–	–	–
COc1cccc(N=Cc2c(O)c3ccccc3oc2=O)c1	28.5	–	–	–	–	–	–	30.6
COc1ccc2c(c1)sc(N)[n+]2Cc1cc(C)cc2cccnc12	38	–	–	–	–	–	41	57
O=S(=O)(c1cnc(Cl)c(Cl)c1)N1CCCc2ccccc21	30	–	–	–	–	–	61	52
Cc1ccc(S(=O)(=O)NCCNc2ccc([N+](=O)[O-])cc2)cc1	–	–	–	–	–	–	·	·
CC1CC(C)CN(C(=O)Cn2c(=O)oc3cc(S(=O)(=O)N4CCCC4)ccc32)C1 (configuration not stated)	–	–	–	–	–	–	·	·
CCOC(=O)C1CCN(C(=O)c2cc3cc4ccc(OC)cc4nc3o2)CC1	–	–	–	–	–	–	·	·
CCN1CCc2c(C#N)c(N3CCOCC3)nc(NCc3ccccc3)c2C1	–	–	·	–	·	·	·	·
Cn1ccnc1C1CCCCN1C(=O)c1cc(COc2ccc(F)cc2Cl)on1 (configuration not stated)	–	–	–	–	–	–	·	·
O=C(CCNS(=O)(=O)c1ccc(Br)s1)Nc1ccc(Cl)cc1	32	–	–	–	–	–	32	30
Cc1cccc(C(=O)N2CCCC(N3CCN(Cc4ccc5c(c4)OCO5)CC3)C2)n1 (configuration not stated)	27.4	–	–	–	–	–	–	–
Cc1cc(C=O)c(C)n1-c1ccc(N2CCCCC2)c([N+](=O)[O-])c1	–	–	–	–	–	–	·	·
COc1cc(C(=O)N/N=C/c2sccc2C)cc(OC)c1OC	28.2	–	·	–	·	·	29.2	30.8
CC(=O)N1c2ccc(S(=O)(=O)N3CCC(C(=O)Nc4cccc(Cl)c4)CC3)cc2CC1C (configuration not stated)	31	–	–	–	–	–	–	47

Screens: PubChem, The Scripps Research Institute Molecular Screening Center
